Experiment [1] concerns the target T1, Toll-like receptor 9 (Homo sapiens) (UniProt Q9NR96).
T1 sequence (whole entry): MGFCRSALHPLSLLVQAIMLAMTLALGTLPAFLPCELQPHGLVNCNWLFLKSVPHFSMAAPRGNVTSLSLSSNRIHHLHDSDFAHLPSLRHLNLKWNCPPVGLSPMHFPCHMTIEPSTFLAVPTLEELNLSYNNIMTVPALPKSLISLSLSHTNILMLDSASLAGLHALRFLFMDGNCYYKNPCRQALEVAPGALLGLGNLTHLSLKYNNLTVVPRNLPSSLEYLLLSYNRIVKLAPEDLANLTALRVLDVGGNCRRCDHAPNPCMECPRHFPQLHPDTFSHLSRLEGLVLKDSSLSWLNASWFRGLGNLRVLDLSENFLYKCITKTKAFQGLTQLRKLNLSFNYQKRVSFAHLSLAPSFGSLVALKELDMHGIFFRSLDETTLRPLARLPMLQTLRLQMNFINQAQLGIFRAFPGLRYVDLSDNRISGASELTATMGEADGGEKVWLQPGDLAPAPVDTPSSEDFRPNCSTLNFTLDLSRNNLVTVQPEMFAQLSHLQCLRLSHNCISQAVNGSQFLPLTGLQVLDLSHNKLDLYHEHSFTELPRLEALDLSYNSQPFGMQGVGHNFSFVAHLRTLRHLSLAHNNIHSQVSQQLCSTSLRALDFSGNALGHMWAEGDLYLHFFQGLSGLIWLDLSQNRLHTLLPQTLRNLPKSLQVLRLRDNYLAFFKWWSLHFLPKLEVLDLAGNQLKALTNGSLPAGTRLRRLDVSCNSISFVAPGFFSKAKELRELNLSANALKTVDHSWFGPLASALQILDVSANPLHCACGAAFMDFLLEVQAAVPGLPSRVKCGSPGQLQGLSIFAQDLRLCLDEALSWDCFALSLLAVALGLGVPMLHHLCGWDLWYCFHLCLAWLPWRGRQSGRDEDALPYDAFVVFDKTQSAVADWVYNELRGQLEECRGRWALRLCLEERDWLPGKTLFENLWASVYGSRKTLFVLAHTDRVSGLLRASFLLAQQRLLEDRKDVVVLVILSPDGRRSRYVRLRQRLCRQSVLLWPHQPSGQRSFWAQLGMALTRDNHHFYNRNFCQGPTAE
In words: Induction of TLR9-mediated immune stimulation in human PBMC assessed as MIP1alpha production at 10 ug/ml after 24 hrs by luminex multiplex assay (RVb = 0.01 ng/ml).

Experiment [2] has as its target T1, Toll-like receptor 9 (Homo sapiens). The experiment in a line: Induction of TLR9-mediated immune stimulation in human PBMC assessed as IL12 production at 10 ug/ml after 24 hrs by luminex multiplex assay (RVb = 0.00 ng/ml).
Experiment [3] shares this target. The experiment in a line: Induction of TLR9-mediated immune stimulation in human PBMC assessed as IP10 production at 10 ug/ml after 24 hrs by luminex multiplex assay (RVb = 0.00 ng/ml).
Experiment [4] shares this target. In words: Induction of TLR9-mediated immune stimulation in human PBMC assessed as IL1Ralpha production at 10 ug/ml after 24 hrs by luminex multiplex assay (RVb = 0.12 +/- 0.03 ng/ml).
For experiment [5] the target is unchanged. The experiment in a line: Induction of TLR9-mediated human B cell proliferation assessed as [3H]thymidine uptake after 56 hrs by scintillation counting. Put shortly: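 B cells were purified from human PBMCs (healthy volunteers), about 1 × 10⁵ cells, and stimulated with various agonist concentrations for 56 h. Cells were then pulsed with 0.75 μCi [³H]-thymidine and harvested 16 h later. Incorporation was counted by scintillation and reported as cpm.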

Experiment [6] has as its target T2, Toll-like receptor 9 (Mus musculus) (UniProt Q9EQU3).
T2 sequence (whole entry): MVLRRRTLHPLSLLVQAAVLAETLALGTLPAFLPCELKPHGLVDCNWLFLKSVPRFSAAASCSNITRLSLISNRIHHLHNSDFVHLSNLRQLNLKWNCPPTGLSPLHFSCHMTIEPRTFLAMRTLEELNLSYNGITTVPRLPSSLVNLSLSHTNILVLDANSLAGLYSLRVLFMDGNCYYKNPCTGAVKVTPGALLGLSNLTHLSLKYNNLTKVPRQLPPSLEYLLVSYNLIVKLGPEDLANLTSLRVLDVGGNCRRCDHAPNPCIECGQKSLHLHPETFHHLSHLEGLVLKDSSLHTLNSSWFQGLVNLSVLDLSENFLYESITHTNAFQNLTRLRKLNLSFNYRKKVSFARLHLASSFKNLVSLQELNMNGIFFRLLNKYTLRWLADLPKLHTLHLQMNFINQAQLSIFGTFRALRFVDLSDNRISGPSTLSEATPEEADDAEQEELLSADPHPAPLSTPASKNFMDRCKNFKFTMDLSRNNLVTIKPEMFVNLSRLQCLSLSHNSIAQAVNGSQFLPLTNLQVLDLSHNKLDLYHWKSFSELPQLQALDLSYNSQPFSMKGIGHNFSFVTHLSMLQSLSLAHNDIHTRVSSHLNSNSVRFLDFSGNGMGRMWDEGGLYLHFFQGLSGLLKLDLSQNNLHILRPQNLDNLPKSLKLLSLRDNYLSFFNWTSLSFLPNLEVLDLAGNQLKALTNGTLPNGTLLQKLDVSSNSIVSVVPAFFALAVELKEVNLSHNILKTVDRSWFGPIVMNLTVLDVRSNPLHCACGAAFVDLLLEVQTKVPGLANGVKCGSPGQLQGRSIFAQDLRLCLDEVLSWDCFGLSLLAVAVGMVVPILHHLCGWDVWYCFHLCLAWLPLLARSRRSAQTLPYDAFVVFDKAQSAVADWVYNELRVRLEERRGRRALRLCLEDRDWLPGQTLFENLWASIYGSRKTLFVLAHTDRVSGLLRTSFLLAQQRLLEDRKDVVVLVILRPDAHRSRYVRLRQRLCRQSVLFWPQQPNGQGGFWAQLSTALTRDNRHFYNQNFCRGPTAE
The experiment in a line: Induction of TLR9-mediated IL12 production in C57BL/6 mouse spleen cells after 24 hrs by ELISA. Format: cell-based. A digest of the protocol:
(§1)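 C57BL/6 mouse spleen cells were cultured with agonists at 0.1, 0.3, 1, 3 and 10 μg/mL for 24 h. Secreted IL-12 and IL-6 in the supernatants were measured by ELISA. Values are averages of triplicate wells from one representative of at least two independent experiments.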
On the technique in general: In an ELISA, binding on a coated surface is turned into a signal by an enzyme label.

Experiment [7] has as its target T1, Toll-like receptor 9 (Homo sapiens). In words: Induction of TLR9-mediated immune stimulation in human PBMC assessed as IL2R production at 2 ug/ml after 24 hrs by luminex multiplex assay (RVb = 0.02 +/- 0.01 ng/ml).
The target is the same in experiment [8]. The experiment in a line: Induction of TLR9-mediated immune stimulation in human PBMC assessed as MCP1 production at 2 ug/ml after 24 hrs by luminex multiplex assay (RVb = 0.08 +/- 0.02 ng/ml).
The target is the same in experiment [9]. The experiment in a line: Induction of TLR9-mediated immune stimulation in human PBMC assessed as IL6 production at 2 ug/ml after 24 hrs by luminex multiplex assay (RVb = 0.01 ng/ml).
The target of experiment [10] is T2, Toll-like receptor 9 (Mus musculus). The experiment in a line: Induction of TLR9-mediated IL6 production in C57BL/6 mouse spleen cells after 24 hrs by ELISA. Format: cell-based. Put shortly:
as §1

Each structure is given as a SMILES string.

Consider `Cc1cn([C@H]2C[C@H](O[C@H]3C[C@@H](O)C[C@@H](OP(=O)(S)O[C@H]4C[C@H](n5cc(C)c(=O)[nH]c5=O)O[C@@H]4COP(=O)(S)O[C@H]4[C@@H](O)[C@H](n5ccc(N)nc5=O)O[C@@H]4COP(=O)(S)O[C@H]4C[C@H](n5cc(C)c(=O)[nH]c5=O)O[C@@H]4COP(=O)(S)O[C@H]4C[C@H](n5cc(C)c(=O)[nH]c5=O)O[C@@H]4COP(=O)(S)O[C@H]4C[C@H](n5ccc6c(=O)[nH]c(N)nc65)O[C@@H]4COP(=O)(S)O[C@H]4[C@@H](O)[C@H](n5ccc(N)nc5=O)O[C@@H]4COP(=O)(S)O[C@H]4C[C@H](n5cc(C)c(=O)[nH]c5=O)O[C@@H]4COP(=O)(S)O[C@H]4[C@@H](O)[C@H](n5cnc6c(=O)[nH]c(N)nc65)O[C@@H]4COP(=O)(S)O[C@H]4C[C@H](n5cc(C)c(=O)[nH]c5=O)O[C@@H]4COP(=O)(S)O[C@H]4[C@@H](O)[C@H](n5ccc(N)nc5=O)O[C@@H]4COP(=O)(S)O[C@H]4C[C@H](n5cc(C)c(=O)[nH]c5=O)O[C@@H]4CO)C3)[C@@H](COP(=O)(S)O[C@H]3[C@@H](O)[C@H](n4ccc(N)nc4=O)O[C@@H]3COP(=O)(S)O[C@H]3C[C@H](n4cc(C)c(=O)[nH]c4=O)O[C@@H]3COP(=O)(S)O[C@H]3C[C@H](n4cc(C)c(=O)[nH]c4=O)O[C@@H]3COP(=O)(S)O[C@H]3C[C@H](n4ccc5c(=O)[nH]c(N)nc54)O[C@@H]3COP(=O)(S)O[C@H]3[C@@H](O)[C@H](n4ccc(N)nc4=O)O[C@@H]3COP(=O)(S)O[C@H]3C[C@H](n4cc(C)c(=O)[nH]c4=O)O[C@@H]3COP(=O)(S)O[C@H]3[C@@H](O)[C@H](n4cnc5c(=O)[nH]c(N)nc54)O[C@@H]3COP(=O)(S)O[C@H]3C[C@H](n4cc(C)c(=O)[nH]c4=O)O[C@@H]3COP(=O)(S)O[C@H]3[C@@H](O)[C@H](n4ccc(N)nc4=O)O[C@@H]3COP(=O)(S)O[C@H]3C[C@H](n4cc(C)c(=O)[nH]c4=O)O[C@@H]3CO)O2)c(=O)[nH]c1=O` (stereo not given in full), for which the Activity is 0.67 ng/mL in [1]; 0.2 ng/mL in experiment [2]; 0.03 ng/mL in experiment [3]; 97.2 ng/mL in experiment [4]; “Dose-dependent effect” in experiment [5]; “Dose-dependent effect” in [6]. Moreover, the Activity in experiment [7] was 0.07 ng/mL; in experiment [8], 0.29 ng/mL; in [9], 0.3 ng/mL; in experiment [10] it was “Dose-dependent effect”.

With `Cc1cn([C@H]2C[C@H](OCC[C@H](O)COP(=O)(S)O[C@H]3C[C@H](n4cc(C)c(=O)[nH]c4=O)O[C@@H]3COP(=O)(S)O[C@H]3[C@@H](O)[C@H](n4ccc(N)nc4=O)O[C@@H]3COP(=O)(S)O[C@H]3C[C@H](n4cc(C)c(=O)[nH]c4=O)O[C@@H]3COP(=O)(S)O[C@H]3C[C@H](n4cc(C)c(=O)[nH]c4=O)O[C@@H]3COP(=O)(S)O[C@H]3C[C@H](n4ccc5c(=O)[nH]c(N)nc54)O[C@@H]3COP(=O)(S)O[C@H]3[C@@H](O)[C@H](n4ccc(N)nc4=O)O[C@@H]3COP(=O)(S)O[C@H]3C[C@H](n4cc(C)c(=O)[nH]c4=O)O[C@@H]3COP(=O)(S)O[C@H]3[C@@H](O)[C@H](n4cnc5c(=O)[nH]c(N)nc54)O[C@@H]3COP(=O)(S)O[C@H]3C[C@H](n4cc(C)c(=O)[nH]c4=O)O[C@@H]3COP(=O)(S)O[C@H]3[C@@H](O)[C@H](n4ccc(N)nc4=O)O[C@@H]3COP(=O)(S)O[C@H]3C[C@H](n4cc(C)c(=O)[nH]c4=O)O[C@@H]3CO)[C@@H](COP(=O)(S)O[C@H]3[C@@H](O)[C@H](n4ccc(N)nc4=O)O[C@@H]3COP(=O)(S)O[C@H]3C[C@H](n4cc(C)c(=O)[nH]c4=O)O[C@@H]3COP(=O)(S)O[C@H]3C[C@H](n4cc(C)c(=O)[nH]c4=O)O[C@@H]3COP(=O)(S)O[C@H]3C[C@H](n4ccc5c(=O)[nH]c(N)nc54)O[C@@H]3COP(=O)(S)O[C@H]3[C@@H](O)[C@H](n4ccc(N)nc4=O)O[C@@H]3COP(=O)(S)O[C@H]3C[C@H](n4cc(C)c(=O)[nH]c4=O)O[C@@H]3COP(=O)(S)O[C@H]3[C@@H](O)[C@H](n4cnc5c(=O)[nH]c(N)nc54)O[C@@H]3COP(=O)(S)O[C@H]3C[C@H](n4cc(C)c(=O)[nH]c4=O)O[C@@H]3COP(=O)(S)O[C@H]3[C@@H](O)[C@H](n4ccc(N)nc4=O)O[C@@H]3COP(=O)(S)O[C@H]3C[C@H](n4cc(C)c(=O)[nH]c4=O)O[C@@H]3CO)O2)c(=O)[nH]c1=O` (stereo not given in full), the Activity in experiment [1] was 0.32 ng/mL; in experiment [2], 0.2 ng/mL; in experiment [3] it was 0.99 ng/mL; in experiment [4], 29.6 ng/mL; in experiment [5], “Dose-dependent effect”; in experiment [6], “Dose-dependent effect”. The Activity is 0.09 ng/mL in experiment [7], 13.2 ng/mL in experiment [8], 0.54 ng/mL in experiment [9] and “Dose-dependent effect” in experiment [10].
